Test results published in ChEMBL document CHEMBL3124872, “Discovery and early development of TMC647055, a non-nucleoside inhibitor of the hepatitis C virus NS5B polymerase” (J Med Chem, 2014).
Active and inactive are the calls of the source. No cut-off for these calls is given here.

Experiments:
[1] = Toxicity in rat after 5 days; assay type: organism-based; settings: in vivo
Hepatitis C virus [2] = assay: Antiviral activity against Hepatitis C virus genotype 1b harboring NS5B NNI-1 site P495L mutant infected in human HuH7 by luciferase reporter gene assay relative to wild-type HCV genotype 1b; assay type: functional, Hepacivirus hominis, Huh-7
Homo sapiens [3] = assay: Toxicity in HCV genotype 1-infected patient assessed as effect on vital signs at 500 to 1000 mg, po bid for 5 days followed by morning dose on day 6; assay type: organism-based; settings: in vivo, 120 h
In short: (§1)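 HCV genotype 1-infected patients given oral b.i.d. doses of 500 or 1000 mg for 5 days plus a morning dose on day 6, in hydroxypropyl-β-cyclodextrin vehicle; adverse events with grading, laboratory parameters, vital signs, food consumption, appetite and ECG monitored.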

Hepatitis C virus [4] = assay: Antiviral activity against Hepatitis C virus genotype 1b infected in human assessed as log10 reduction in HCV RNA level at 1000 mg, po bid for 5 days followed by morning dose on day 6 relative to control; assay type: functional, Hepacivirus hominis
In short: (§2)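 Oral b.i.d. dosing of HCV genotype 1-infected patients at 500 mg or 1000 mg for 5 days, plus a morning dose on day 6, in hydroxypropyl-β-cyclodextrin vehicle. Read-out was the median maximum decrease in plasma HCV RNA from baseline (log10), using patients with HCV RNA data available up to Day 6.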

Hepatitis C virus [5] = assay: Antiviral activity against Hepatitis C virus genotype 1a infected in human assessed as reduction in plasma HCV RNA level administered for 10 days measured on day 11; assay type: functional, organism-based; settings: Hepacivirus hominis, subtype 1a
In short: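 HCV genotype 1a- and 1b-infected patients received oral 1000 mg b.i.d. together with an NS3/4A protease inhibitor at 150 mg q.d. for 10 days. The read-out was the median decrease in plasma HCV RNA (log10 IU/mL) at day 11.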

Hepatitis C virus [6] = assay: Antiviral activity against Hepatitis C virus harboring […] D168V mutant infected in human HuH7 by luciferase reporter gene assay; assay type: functional, organism-based; settings: Hepacivirus hominis; Huh-7
Hepatitis C virus [7] = assay: Antiviral activity against Hepatitis C virus harboring NS5B S282T mutant infected in human HuH7 by luciferase reporter gene assay; assay type: functional, organism-based; settings: Hepacivirus hominis; Huh-7
Hepatitis C virus [8] = assay: Antiviral activity against Hepatitis C virus genotype 1b infected in human HuH7 cells after 72 hrs by luciferase reporter gene assay in presence of 40% human plasma relative to control; assay type: functional, Hepacivirus hominis, Huh-7
Hepatitis C virus [9] = assay: Antiviral activity against Hepatitis C virus genotype 3a infected in human HuH7 by transient replicon assay; assay type: functional, organism-based, Hepacivirus hominis; settings: Huh-7
In short: (§3)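 Transient replicon assay using chimeric replicons whose NS5B region is derived from patient isolates of the stated genotype.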

Hepatitis C virus [10] = assay: Antiviral activity against Hepatitis C virus genotype 1b infected in human HuH7 assessed as suppression of formation of resistant colonies at 1.5 uM preincubated for 2 weeks followed by 3 week rebound phase by RT-PCR analysis; assay type: functional, organism-based; settings: Hepacivirus hominis, Huh-7
In short: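 Huh7-Luc genotype 1b replicon cells were incubated for 14 days with the NNI alone (up to 3.75 μM), with TMC435 alone, or with both. A 3-week rebound phase without inhibitor followed, tracking replicon RNA clearance. A parallel colony formation run exposed the cells for 2−3 weeks and scored resistant colonies.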

Rattus norvegicus = assay: Toxicity in rat assessed as decrease in body weight at 1000 mg/kg/day after 5 days; assay type: organism-based; settings: in vivo, 120 h
[11] = Binding affinity to Hepatitis C virus genotype 3a NS5B by surface plasmon resonance analysis; parameters: species or system Hepatitis C virus subtype 3a
In short: (§4)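 Surface plasmon resonance binding to NS5B polymerase of the stated genotype; association and dissociation rate constants measured, from which Kd and residence half-life were derived; median Kd reported.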

Homo sapiens [12] = assay: Toxicity in human assessed as gastrointestinal side-effects at 300 to 1250 mg, po bid for 5 days followed by morning dose on day 6; assay type: organism-based; settings: in vivo, 120 h
In short: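 Oral b.i.d. dosing for 5 days plus a single morning dose on day 6, in a hydroxypropyl-β-cyclodextrin vehicle. Healthy volunteers received 300, 1000 or 1250 mg; HCV genotype 1-infected patients received 500 or 1000 mg. Monitoring covered adverse events graded by severity, laboratory parameters, vital signs, food consumption, appetite and ECG.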

[13] = Drug uptake in Sprague-Dawley rat liver at 10 mg/kg, po after 7 hrs; assay type: ADME, organism-based; parameters: dose 10 mg/kg, route oral; settings: read-out: Drug uptake
Homo sapiens [14] = assay: Drug metabolism in human assessed as CYP3A4-induced 4-beta-hydroxycholesterol level at 300 to 1250 mg, po bid for 5 days followed by morning dose on day 6; assay type: ADME, organism-based; settings: in vivo, 120 h
In short: (§5)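 Healthy volunteers given oral b.i.d. doses of 300, 1000 or 1250 mg for 5 days plus a morning dose on day 6, in hydroxypropyl-β-cyclodextrin vehicle; adverse events, laboratory parameters, vital signs, food consumption, appetite, ECG and plasma 4-β-hydroxycholesterol (CYP3A4 induction marker) monitored.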

[15] = Cytotoxicity against human MRC5 cells after 3 days by resazurin-based fluorescence analysis; assay type: cell-based
[16] = Binding affinity to Hepatitis C virus genotype 5a NS5B by surface plasmon resonance analysis; parameters: species or system Hepatitis C virus subtype 5a; in short: as §4
Hepatitis C virus [17] = assay: Antiviral activity against Hepatitis C virus genotype 1a infected in po dosed human assessed as decrease in HCV RNA level administered bid for 5 days followed by morning dose on day 6; assay type: functional, organism-based; settings: Hepacivirus hominis; subtype 1a
In short: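 HCV genotype 1-infected patients received oral b.i.d. doses of 500 mg or 1000 mg in a hydroxypropyl-β-cyclodextrin vehicle for 5 days, plus a morning dose on day 6. The read-out was the median maximum decrease in HCV RNA from baseline in GT1a patients with data up to Day 6.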

Hepatitis C virus [18] = assay: Antiviral activity against Hepatitis C virus genotype 2b infected in human HuH7 by transient replicon assay; assay type: functional, organism-based, Hepacivirus hominis; settings: Huh-7; in short: as §3
Homo sapiens [19] = assay: Toxicity in human assessed as effect on ECG profile at 300 to 1250 mg, po bid for 5 days followed by morning dose on day 6; assay type: organism-based; settings: in vivo, 120 h; in short: as §5
Hepatitis C virus [20] = assay: Antiviral activity against Hepatitis C virus harboring […] L31V mutant infected in human HuH7 by luciferase reporter gene assay; assay type: functional, organism-based; settings: Hepacivirus hominis; Huh-7
Hepatitis C virus [21] = assay: Antiviral activity against Hepatitis C virus genotype 1a infected in human assessed as log10 reduction in HCV RNA level at 500 mg, po bid for 5 days followed by morning dose on day 6 relative to control; assay type: functional, Hepacivirus hominis, subtype 1a; in short: as §2
Homo sapiens [22] = assay: Toxicity in HCV genotype 1-infected patient assessed as effect on appetite at 500 to 1000 mg, po bid for 5 days followed by morning dose on day 6; assay type: organism-based; settings: in vivo, 120 h; in short: as §1
Hepatitis C virus [23] = assay: Antiviral activity against Hepatitis C virus genotype 1b harboring NS5B NNI-1 site V494A mutant infected in human HuH7 by luciferase reporter gene assay relative to wild-type HCV genotype 1b; assay type: functional, Hepacivirus hominis, Huh-7
Hepatitis C virus [24] = assay: Antiviral activity against Hepatitis C virus genotype 1b infected in human HuH7 cells after 72 hrs by luciferase reporter gene assay; assay type: functional, organism-based, Hepacivirus hominis; settings: Huh-7, 72 h
Hepatitis C virus [25] = assay: Antiviral activity against Hepatitis C virus harboring NS5B M423T mutant infected in human HuH7 by luciferase reporter gene assay; assay type: functional, organism-based; settings: Hepacivirus hominis; Huh-7
Hepatitis C virus [26] = assay: Antiviral activity against Hepatitis C virus harboring NS5B C316Y mutant infected in human HuH7 by luciferase reporter gene assay; assay type: functional, organism-based; settings: Hepacivirus hominis; Huh-7
[27] = Binding affinity to His6-tagged Hepatitis C virus Con 1b NS5B delta21 RNA dependent RNA polymerase expressed in Escherichia coli Rosetta 2 (DE3) by surface plasmon resonance analysis; parameters: species or system Hepatitis C virus (isolate Con1); in short: as §4
Hepatitis C virus [28] = assay: Antiviral activity against Hepatitis C virus genotype 4a infected in human HuH7 by transient replicon assay; assay type: functional, organism-based, Hepacivirus hominis; settings: Huh-7; in short: as §3
[29] = Cytotoxicity against HEK293T cells after 3 days by resazurin-based fluorescence analysis; assay type: cell-based, HEK-293T; settings: human

COc1ccc2c(c1)C=C1Cn3c-2c(C2CCCCC2)c2ccc(cc23)C(=O)NS(=O)(=O)N(C)CCOCCN(C)C1=O [TMC-647055]
NOAEL at 120 h [1]: ≤ 1000 mg/kg/day | fold change (FC) (Hepatitis C virus [2]): 371 | Activity (Homo sapiens [3]): Non-toxic | FC (Hepatitis C virus [4]): 3.4 | Activity (Hepatitis C virus [5]): Active | Activity (Hepatitis C virus [6]): Active | Activity (Hepatitis C virus [7]): Active | fold change (FC) (Hepatitis C virus [8]): 9 | EC50 (Hepatitis C virus [9]): 88 nM | Activity (Hepatitis C virus [10]): Active | Activity (Rattus norvegicus): Toxic | Kd [11]: 6.1 nM | Activity (Homo sapiens [12]): Toxic | concentration at 7 h [13]: 7800 ng/g | Drug metabolism (Homo sapiens [14]): Active | CC50 at 72 h [15]: > 50000 nM | Kd [16]: 21 nM | Activity (Hepatitis C virus [17]): Dose-dependent effect | EC50 (Hepatitis C virus [18]): > 28000 nM | Activity (Homo sapiens [19]): Non-toxic | Activity (Hepatitis C virus [20]): Active | FC (Hepatitis C virus [21]): 1.4 | Activity (Homo sapiens [22]): Non-toxic | fold change (FC) (Hepatitis C virus [23]): 3 | EC50 (Hepatitis C virus [24]): 77 nM | Activity (Hepatitis C virus [25]): Active | Activity (Hepatitis C virus [26]): Active | Kd [27]: 4.1 nM | EC50 (Hepatitis C virus [28]): 97 nM | CC50 at 72 h [29]: > 50000 nM
